In ChEMBL document CHEMBL1914438, “Synthesis and biological activity of novel N-cycloalkyl-(cycloalkylaryl)-2-[(3-R-2-oxo-2H-[1,2,4]triazino[2,3-c]quinazoline-6-yl)thio]acetamides” (2011):

How the values were obtained:
Format in all cases: functional
OVCAR-4 = assay: Growth inhibition of human OVCAR4 cells after 48 hrs by SRB assay; settings: OVCAR-4, 48 h
How it was run: (§1)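 NCI panel of about 60 human tumor lines, 48 h continuous exposure at five 10-fold dilutions from 10^-4 to 10^-8 M. SRB protein staining was read as absorbance at time zero, in untreated controls and at each concentration. GI50 is the concentration giving 50% lower net protein increase than controls. TGI is where Ti = Tz, and LC50 is 50% protein loss versus start.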

NCI-H460 = assay: Cytotoxicity against human NCI-H460 cells assessed as cell growth at 10^-5 M after 48 hrs by SRB assay; settings: NCI-H460, 48 h, read-out: Activity
How it was run: (§2)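 NCI human tumor cell line panel from nine cancer types. Each line was inoculated and preincubated 24–48 h, then exposed to a single concentration (10^-5 M) for 48 h. Growth was read by sulforhodamine B protein staining, measured spectrophotometrically. Value reported as percent growth of treated cells relative to untreated controls.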

[1] = test system: Photobacterium leiognathi; assay: Antibacterial activity against Photobacterium leiognathi Sh1 assessed as inhibition of bacterial luminescence at 0.1 mg/mL after 10 mins by bioluminometry-based acute action test; design: scale not given: the % may be the effect or the level left
How it was run: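 Marine P. leiognathi Sh1 (Azov Sea shrimp isolate) diluted in chloride solution to 10^5 cells/mL; compounds suspended in DMSO mixed with 1 mL bacterial suspension. Acute test: 10 min at 25 °C, then bioluminescence measured by bioluminometer as % of compound-free control. Tetracycline reference.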

RPMI-8226 = assay: Cytotoxicity against human RPMI8226 cells assessed as cell growth at 10^-5 M after 48 hrs by SRB assay; settings: RPMI-8226, 48 h, read-out: Activity; how it was run: as §2
PC-3 = assay: Growth inhibition of human PC3 cells after 48 hrs by SRB assay; settings: PC-3, 48 h; how it was run: as §1
Staphylococcus aureus = assay: Antibacterial activity against Staphylococcus aureus assessed as zone of inhibition at 0.1 mg/mL after 24 hrs by stiff-plate agar-diffusion method; settings: read-out: DIZ
HCT-15 = assay: Cytotoxicity against human HCT15 cells assessed as cell growth at 10^-5 M after 48 hrs by SRB assay; settings: HCT-15, 48 h, read-out: Activity
How it was run: (§3)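 NCI 60-cell-line one-dose primary screen: cells inoculated and preincubated 24–48 h, then test agent added at a single 10^-5 M concentration for a further 48 h. Endpoint is sulforhodamine B protein staining read spectrophotometrically. Reported as percent growth relative to untreated control cells.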

MCF7 = assay: Cytotoxicity against human MCF7 cells assessed as cell growth at 10^-5 M after 48 hrs by SRB assay; settings: MCF7, 48 h, read-out: Activity; how it was run: as §3
A549 = assay: Cytotoxicity against human A549 cells assessed as cell growth at 10^-5 M after 48 hrs by SRB assay; settings: A549, 48 h, read-out: Activity; how it was run: as §3
COLO 205 = assay: Growth inhibition of human COLO205 cells after 48 hrs by SRB assay; settings: COLO 205, 48 h; how it was run: as §1
MDA-MB-468 [2] = assay: Cytotoxicity against human MDA-MB-468 cells assessed as cell growth at 10^-5 M after 48 hrs by SRB assay; settings: MDA-MB-468, 48 h, read-out: Activity; how it was run: as §3
U-251 = assay: Cytotoxicity against human U251 cells assessed as cell growth at 10^-5 M after 48 hrs by SRB assay; settings: U-251, 48 h, read-out: Activity; how it was run: as §2
M14 = assay: Cytotoxicity against human M14 cells assessed as cell growth at 10^-5 M after 48 hrs by SRB assay; settings: M14, 48 h, read-out: Activity; how it was run: as §3
SN12C = assay: Cytotoxicity against human SN12C cells assessed as cell growth at 10^-5 M after 48 hrs by SRB assay; settings: read-out: Activity; how it was run: as §2
IGROV-1 = assay: Growth inhibition of human IGROV1 cells after 48 hrs by SRB assay; settings: IGROV-1, 48 h; how it was run: as §1
HOP-62 [3] = assay: Cytotoxicity against human HOP62 cells assessed as cell growth at 10^-5 M after 48 hrs by SRB assay; settings: HOP-62, 48 h, read-out: Activity; how it was run: as §3
T47D = assay: Cytotoxicity against human T47D cells assessed as cell growth at 10^-5 M after 48 hrs by SRB assay; settings: read-out: Activity; how it was run: as §2
SK-OV-3 = assay: Cytotoxicity against human SKOV3 cells assessed as cell growth at 10^-5 M after 48 hrs by SRB assay; settings: SK-OV-3, 48 h, read-out: Activity; how it was run: as §2
NCI-H522 = assay: Cytotoxicity against human NCI-H522 cells assessed as cell growth at 10^-5 M after 48 hrs by SRB assay; settings: NCI-H522, 48 h, read-out: Activity; how it was run: as §2
Mycobacterium = assay: Antibacterial activity against Mycobacterium luteum assessed as zone of inhibition at 0.5 mg/mL after 24 hrs by stiff-plate agar-diffusion method; settings: read-out: DIZ
DU-145 = assay: Cytotoxicity against human DU145 cells assessed as cell growth at 10^-5 M after 48 hrs by SRB assay; settings: DU-145, 48 h, read-out: Activity; how it was run: as §3
Aspergillus niger [4] = assay: Antifungal activity against Aspergillus niger assessed as zone of inhibition of late spore formation at 0.5 mg/mL after 48 to 72 hrs by stiff-plate agar-diffusion method; settings: read-out: DIZ
MDA-MB-468 [5] = assay: Growth inhibition of human MDA-MB-468 cells after 48 hrs by SRB assay; settings: MDA-MB-468, 48 h; how it was run: as §1
Escherichia coli = assay: Antibacterial activity against Escherichia coli assessed as zone of inhibition at 0.1 mg/mL after 24 hrs by stiff-plate agar-diffusion method; settings: read-out: DIZ
LOX IMVI = assay: Cytotoxicity against human LOXIMVI cells assessed as cell growth at 10^-5 M after 48 hrs by SRB assay; settings: read-out: Activity; how it was run: as §3
HOP-62 [6] = assay: Growth inhibition of human HOP62 cells after 48 hrs by SRB assay; settings: HOP-62, 48 h; how it was run: as §1
[7] = test system: Photobacterium leiognathi; assay: Antibacterial activity against Photobacterium leiognathi Sh1 assessed as inhibition of bacterial luminescence at 0.1 mg/mL after 10 mins by bioluminometry-based chronic action test; design: scale not given: the % may be the effect or the level left; settings: in the assay text read “after 16 to 18 hrs” for “after 10 mins”
How it was run: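 Chronic (growth plus luminescence) test with P. leiognathi Sh1 at 10^5 cells/mL in chloride solution, compounds added in DMSO. After 10 min at 25 °C, growth medium added at 1:50 and the mix incubated 16–18 h at 30 °C. Luminescence then measured by bioluminometer as % of untreated control. Tetracycline reference.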

CAKI-1 = assay: Cytotoxicity against human Caki1 cells assessed as cell growth at 10^-5 M after 48 hrs by SRB assay; settings: CAKI-1, 48 h, read-out: Activity; how it was run: as §3
Aspergillus niger [8] = assay: Antifungal activity against Aspergillus niger assessed as zone of inhibition at 0.1 mg/mL after 48 to 72 hrs by stiff-plate agar-diffusion method; settings: read-out: DIZ
[9] = read-out: pLC50 (the source's name) (converted)

`CCC1C2CCC(C2)C1NC(=O)CSc1nc2ccccc2c2nc(=O)c(-c3ccc(OC)cc3)nn12` (stereo unspecified) was tested, and the GI50 (OVCAR-4) was 1.66 µM, the CC50 (OVCAR-4; [9]) was 43.7 µM and the TGI (OVCAR-4; read-out: pTGI (converted)) was 6.31 µM. The growth at 10 µM (NCI-H460) was 56%, the Activity [1] was 84% and the growth at 10 µM (RPMI-8226) was 47.4%. The GI50 (PC-3) was 2.82 µM, the CC50 (PC-3; [9]) was > 50.1 µM and the TGI (PC-3; read-out: pTGI (converted)) was 24.5 µM. It also gave a zone of inhibition at 100 µg/mL (Staphylococcus aureus) of 0 mm, a growth at 10 µM (HCT-15) of 67.9% and a growth at 10 µM (MCF7) of 48.2%. The growth at 10 µM (A549) was 50.4%, the GI50 (COLO 205) was 3.47 µM and the CC50 (COLO 205; [9]) was > 50.1 µM. For the same compound, the TGI (COLO 205; read-out: pTGI) was > 50.1 µM, the growth at 10 µM (MDA-MB-468 [2]) was -59.5% and the growth at 10 µM (U-251) was -98.9%. The growth at 10 µM (M14) was 44.2%, the growth at 10 µM (SN12C) was 57.8% and the GI50 (IGROV-1) was 2.69 µM. The CC50 (IGROV-1; [9]) was > 50.1 µM, the TGI (IGROV-1; read-out: pTGI (converted)) was 36.3 µM and the growth at 10 µM (HOP-62 [3]) was -19.5%. For the same compound, the growth at 10 µM (T47D) was -11.3%, the growth at 10 µM (SK-OV-3) was -5.12% and the growth at 10 µM (NCI-H522) was -49.9%. The zone of inhibition at 500 µg/mL (Mycobacterium) was 0 mm, the growth at 10 µM (DU-145) was -32% and the zone of inhibition at 500 µg/mL (Aspergillus niger [4]) was 18 mm. For the same compound, the GI50 (MDA-MB-468 [5]) was 1.35 µM, the CC50 (MDA-MB-468 [5]; [9]) was 30.2 µM and the TGI (MDA-MB-468 [5]; read-out: pTGI (converted)) was 3.98 µM. For the same compound, the zone of inhibition at 100 µg/mL (Escherichia coli) was 0 mm, the growth at 10 µM (LOX IMVI) was 70.5% and the GI50 (HOP-62 [6]) was 2.45 µM. It also gave a CC50 (HOP-62 [6]; [9]) of 36.3 µM, a TGI (HOP-62 [6]; read-out: pTGI (converted)) of 11.5 µM and an Activity [7] of 144%. The growth at 10 µM (CAKI-1) was 36.1% and the zone of inhibition at 100 µg/mL (Aspergillus niger [8]) was 0 mm.
